Laboratory results reported in ChEMBL document CHEMBL1130132, “Selective inhibition of neuronal nitric oxide synthase by N omega-nitroarginine-and phenylalanine-containing dipeptides and dipeptide esters” (J Med Chem, 1997).
Where a SMILES comes first, the peptide text is derived from it. [ ]: non-standard residue; d: D form. The star is where a group is joined. dArg(NO2) = N=C(NCCC[C@@H](N)C(=O)O)N[N+](=O)[O-]; Arg(NO2) = N=C(NCCC[C@H](N)C(=O)O)N[N+](=O)[O-]; OBn = c1ccc(CO*)cc1

Tests used:
[1] = Selectivity for iNOS and eNOS binding, ratio of Ki
[2] = target: T1, Nitric oxide synthase, inducible (Mus musculus, UniProt P29477); assay: Inhibition of inducible Nitric Oxide Synthase
T1 sequence (P29477 whole entry): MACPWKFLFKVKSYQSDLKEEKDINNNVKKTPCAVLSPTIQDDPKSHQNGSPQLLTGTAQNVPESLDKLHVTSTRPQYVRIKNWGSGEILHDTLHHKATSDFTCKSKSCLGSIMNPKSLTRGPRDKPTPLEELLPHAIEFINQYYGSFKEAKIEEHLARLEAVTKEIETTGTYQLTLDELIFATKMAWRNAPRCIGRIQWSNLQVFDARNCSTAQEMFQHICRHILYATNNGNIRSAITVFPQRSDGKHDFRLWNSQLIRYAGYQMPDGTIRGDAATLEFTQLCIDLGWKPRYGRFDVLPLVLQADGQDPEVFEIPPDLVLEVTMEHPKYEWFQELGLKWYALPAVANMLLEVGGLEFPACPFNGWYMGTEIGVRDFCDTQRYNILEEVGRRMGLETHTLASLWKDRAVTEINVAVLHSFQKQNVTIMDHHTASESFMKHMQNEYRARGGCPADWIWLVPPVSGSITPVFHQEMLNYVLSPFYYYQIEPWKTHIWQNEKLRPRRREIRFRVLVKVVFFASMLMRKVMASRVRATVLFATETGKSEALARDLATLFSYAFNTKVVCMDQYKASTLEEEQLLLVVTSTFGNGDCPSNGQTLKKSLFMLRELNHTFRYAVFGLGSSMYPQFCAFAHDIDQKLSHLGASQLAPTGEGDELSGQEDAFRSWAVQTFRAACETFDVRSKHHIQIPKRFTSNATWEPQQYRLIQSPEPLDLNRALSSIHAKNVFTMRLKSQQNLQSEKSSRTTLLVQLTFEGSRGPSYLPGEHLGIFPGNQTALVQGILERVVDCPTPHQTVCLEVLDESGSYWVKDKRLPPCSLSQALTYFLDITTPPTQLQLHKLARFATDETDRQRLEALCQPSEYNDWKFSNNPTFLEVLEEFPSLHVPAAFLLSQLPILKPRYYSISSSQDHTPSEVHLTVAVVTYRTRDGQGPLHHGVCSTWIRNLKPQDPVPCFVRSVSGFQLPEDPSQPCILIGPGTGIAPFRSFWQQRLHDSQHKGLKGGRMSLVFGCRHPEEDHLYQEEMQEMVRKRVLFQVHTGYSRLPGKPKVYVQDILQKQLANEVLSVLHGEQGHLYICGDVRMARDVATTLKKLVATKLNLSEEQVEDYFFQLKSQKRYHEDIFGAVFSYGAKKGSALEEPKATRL
Method in brief: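 Purified murine macrophage iNOS expressed in recombinant E. coli (500 nmol NO/mg/min at 30 °C). Initial-rate hemoglobin capture assay in 100 mM Hepes pH 7.5 with 10-60 µM L-arginine, 100 µM DTT, 100 µM NADPH, 6.5 µM BH4 and 3 µM oxyhemoglobin, without added calcium/calmodulin. Ki taken from Dixon plots across varied L-arginine and inhibitor concentrations.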

[3] = Selectivity for nNOS and eNOS, ratio of Ki
[4] = target: T2, Nitric oxide synthase 3 (Bos taurus, UniProt P29473); assay: Inhibition of endothelial isoform of nitric oxide synthase
T2 sequence (P29473 whole entry): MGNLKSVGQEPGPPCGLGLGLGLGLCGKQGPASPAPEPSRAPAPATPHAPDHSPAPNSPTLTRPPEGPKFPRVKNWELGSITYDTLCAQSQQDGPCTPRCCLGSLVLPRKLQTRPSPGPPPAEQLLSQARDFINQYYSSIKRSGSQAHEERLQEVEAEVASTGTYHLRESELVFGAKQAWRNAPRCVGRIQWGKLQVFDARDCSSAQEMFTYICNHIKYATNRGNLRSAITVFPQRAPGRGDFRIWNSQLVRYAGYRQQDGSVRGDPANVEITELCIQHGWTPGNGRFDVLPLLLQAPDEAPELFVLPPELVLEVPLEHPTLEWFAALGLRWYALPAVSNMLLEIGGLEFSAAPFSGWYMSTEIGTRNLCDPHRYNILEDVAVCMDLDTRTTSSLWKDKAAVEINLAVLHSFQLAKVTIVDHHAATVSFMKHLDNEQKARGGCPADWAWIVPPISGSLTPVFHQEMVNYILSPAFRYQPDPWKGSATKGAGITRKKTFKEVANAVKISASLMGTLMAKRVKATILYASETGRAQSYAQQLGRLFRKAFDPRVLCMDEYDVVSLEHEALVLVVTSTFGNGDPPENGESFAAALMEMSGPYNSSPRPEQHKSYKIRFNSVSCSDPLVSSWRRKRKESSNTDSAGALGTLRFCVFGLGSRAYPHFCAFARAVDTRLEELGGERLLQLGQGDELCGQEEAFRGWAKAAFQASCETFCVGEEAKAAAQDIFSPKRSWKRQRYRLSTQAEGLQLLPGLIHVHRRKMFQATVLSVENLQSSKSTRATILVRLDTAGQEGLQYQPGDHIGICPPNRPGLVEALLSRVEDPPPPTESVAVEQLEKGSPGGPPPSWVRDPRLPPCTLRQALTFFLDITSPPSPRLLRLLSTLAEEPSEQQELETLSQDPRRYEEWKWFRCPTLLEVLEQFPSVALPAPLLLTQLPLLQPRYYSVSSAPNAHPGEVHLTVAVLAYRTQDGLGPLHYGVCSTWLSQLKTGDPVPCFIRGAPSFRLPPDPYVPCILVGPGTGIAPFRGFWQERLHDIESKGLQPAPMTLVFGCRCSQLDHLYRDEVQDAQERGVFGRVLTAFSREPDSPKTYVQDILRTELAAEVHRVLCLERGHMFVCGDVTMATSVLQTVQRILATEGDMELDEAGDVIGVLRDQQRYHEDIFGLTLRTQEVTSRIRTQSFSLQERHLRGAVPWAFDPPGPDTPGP
Method in brief: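 eNOS expressed in E. coli, purified and supplemented with L-arginine and BH4 (235 nmol NO/mg/min at 25 °C). NO formation was followed by oxyhemoglobin capture (80 µM) under initial rates in 50 mM Hepes pH 7.5 with 3-25 µM L-arginine, 100 µM DTT, 10 µM CaCl2, 1 µg/mL calmodulin, 5 µM BH4 and 100 µM NADPH. Ki came from Dixon plots with varied substrate and inhibitor.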

[5] = target: Nitric oxide sythases; iNOS & nNOS (Homo sapiens) (UniProt P29475+P35228); assay: Selectivity for nNOS and iNOS, ratio of Ki; assay type: protein assay
Sequence of Nitric oxide sythases; iNOS & nNOS (Homo sapiens) (P29475 whole entry, looked up): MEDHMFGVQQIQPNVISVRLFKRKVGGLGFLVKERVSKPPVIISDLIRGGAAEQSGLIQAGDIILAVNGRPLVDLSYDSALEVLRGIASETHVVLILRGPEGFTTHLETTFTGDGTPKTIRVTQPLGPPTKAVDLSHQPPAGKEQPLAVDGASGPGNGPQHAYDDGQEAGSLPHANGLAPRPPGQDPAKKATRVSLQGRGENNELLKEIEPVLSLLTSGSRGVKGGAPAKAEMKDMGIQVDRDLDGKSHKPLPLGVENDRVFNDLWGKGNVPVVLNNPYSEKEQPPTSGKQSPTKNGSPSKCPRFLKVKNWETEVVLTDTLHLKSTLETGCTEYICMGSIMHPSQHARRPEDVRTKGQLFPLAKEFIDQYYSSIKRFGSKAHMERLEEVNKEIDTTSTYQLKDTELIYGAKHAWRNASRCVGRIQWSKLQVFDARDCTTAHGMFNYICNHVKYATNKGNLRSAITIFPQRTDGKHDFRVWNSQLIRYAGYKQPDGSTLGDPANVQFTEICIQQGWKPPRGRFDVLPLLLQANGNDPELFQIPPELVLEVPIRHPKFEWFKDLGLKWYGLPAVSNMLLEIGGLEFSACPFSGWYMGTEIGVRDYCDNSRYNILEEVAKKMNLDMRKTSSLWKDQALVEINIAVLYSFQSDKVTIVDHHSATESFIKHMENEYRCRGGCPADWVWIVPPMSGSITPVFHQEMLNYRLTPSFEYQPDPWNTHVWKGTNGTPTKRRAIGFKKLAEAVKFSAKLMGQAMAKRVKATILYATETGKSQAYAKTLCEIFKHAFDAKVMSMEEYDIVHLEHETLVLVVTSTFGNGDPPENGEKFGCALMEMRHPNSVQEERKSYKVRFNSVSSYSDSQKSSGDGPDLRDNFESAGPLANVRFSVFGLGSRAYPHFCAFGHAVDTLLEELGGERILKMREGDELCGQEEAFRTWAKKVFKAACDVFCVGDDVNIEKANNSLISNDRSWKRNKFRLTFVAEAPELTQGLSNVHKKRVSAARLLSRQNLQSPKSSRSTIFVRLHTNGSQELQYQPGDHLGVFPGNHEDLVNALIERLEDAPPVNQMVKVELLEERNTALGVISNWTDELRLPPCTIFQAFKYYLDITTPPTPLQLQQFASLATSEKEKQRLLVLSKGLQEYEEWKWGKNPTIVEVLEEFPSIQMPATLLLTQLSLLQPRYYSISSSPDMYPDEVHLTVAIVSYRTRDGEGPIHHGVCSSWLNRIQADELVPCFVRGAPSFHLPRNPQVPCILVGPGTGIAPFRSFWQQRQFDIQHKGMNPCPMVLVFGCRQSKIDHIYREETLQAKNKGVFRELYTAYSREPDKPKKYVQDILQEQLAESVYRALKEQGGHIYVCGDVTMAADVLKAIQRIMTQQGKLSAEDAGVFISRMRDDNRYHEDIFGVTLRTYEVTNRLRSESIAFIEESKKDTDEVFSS
Sequence of Nitric oxide sythases; iNOS & nNOS (Homo sapiens) (P35228 whole entry, looked up): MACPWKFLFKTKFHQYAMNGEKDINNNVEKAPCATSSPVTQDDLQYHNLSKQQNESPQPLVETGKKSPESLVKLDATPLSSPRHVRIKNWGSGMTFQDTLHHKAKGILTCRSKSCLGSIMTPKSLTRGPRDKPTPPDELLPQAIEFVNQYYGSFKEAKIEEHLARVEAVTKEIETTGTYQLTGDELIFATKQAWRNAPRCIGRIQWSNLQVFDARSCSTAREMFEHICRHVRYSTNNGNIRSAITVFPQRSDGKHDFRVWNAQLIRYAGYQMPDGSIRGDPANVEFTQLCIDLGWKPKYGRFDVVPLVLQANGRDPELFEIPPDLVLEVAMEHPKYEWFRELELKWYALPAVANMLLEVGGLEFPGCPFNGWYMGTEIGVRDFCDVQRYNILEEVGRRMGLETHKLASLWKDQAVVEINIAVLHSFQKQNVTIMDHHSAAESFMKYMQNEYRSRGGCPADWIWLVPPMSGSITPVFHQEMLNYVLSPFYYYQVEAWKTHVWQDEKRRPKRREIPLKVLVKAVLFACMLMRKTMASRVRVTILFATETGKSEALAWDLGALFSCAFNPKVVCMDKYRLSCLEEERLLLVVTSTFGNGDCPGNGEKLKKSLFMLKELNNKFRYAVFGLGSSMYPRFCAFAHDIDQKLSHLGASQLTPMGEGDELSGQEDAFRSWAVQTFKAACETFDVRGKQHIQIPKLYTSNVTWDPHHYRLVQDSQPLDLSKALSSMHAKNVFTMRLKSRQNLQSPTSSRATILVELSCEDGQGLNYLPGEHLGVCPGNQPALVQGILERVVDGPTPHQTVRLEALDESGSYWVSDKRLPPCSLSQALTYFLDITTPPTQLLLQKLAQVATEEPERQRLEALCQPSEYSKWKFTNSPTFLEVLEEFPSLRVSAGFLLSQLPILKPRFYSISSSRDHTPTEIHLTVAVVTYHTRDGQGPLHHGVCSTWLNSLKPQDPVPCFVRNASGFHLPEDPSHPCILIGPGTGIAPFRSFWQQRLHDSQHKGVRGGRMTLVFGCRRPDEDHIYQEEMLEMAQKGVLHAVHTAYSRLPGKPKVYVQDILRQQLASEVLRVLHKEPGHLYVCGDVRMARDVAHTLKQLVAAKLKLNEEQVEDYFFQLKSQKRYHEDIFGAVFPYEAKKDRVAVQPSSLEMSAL

N/C(=N\CCC[C@H](NC(=O)[C@@H](N)Cc1ccccc1)C(=O)OCc1ccccc1)N[N+](=O)[O-] (H-Phe-[Arg(NO2)]-OBn)
Selectivity [1]: 5.6 | Ki [2]: 45 µM | Selectivity [3]: 2.3 | Ki [4]: 250 µM | Selectivity [5]: 0.41

COC(=O)[C@@H](Cc1ccccc1)NC(=O)[C@@H](N)CCC/N=C(\N)N[N+](=O)[O-]
Selectivity [1]: 5.3 | Ki [2]: 100 µM | Selectivity [3]: 5.7 | Ki [4]: 525 µM | Selectivity [5]: 1.1

N/C(=N\CCC[C@H](NC(=O)[C@@H](N)Cc1ccccc1)C(=O)O)N[N+](=O)[O-] (H-Phe-[Arg(NO2)]-OH)
Selectivity [1]: 5.3 | Selectivity [3]: 3.5 | Selectivity [5]: 0.66

COC(=O)[C@H](CCC/N=C(\N)N[N+](=O)[O-])NC(=O)[C@@H](N)Cc1ccccc1
Selectivity [1]: 6.6 | Ki [2]: 204 µM | Selectivity [3]: 3.6 | Ki [4]: 1350 µM | Selectivity [5]: 0.55

COC(=O)[C@@H](CCC/N=C(\N)N[N+](=O)[O-])NC(=O)[C@@H](N)Cc1ccccc1
Selectivity [1]: 0.02 | Ki [2]: 7500 µM | Selectivity [3]: 1.7 | Ki [4]: 150 µM | Selectivity [5]: 83.3

N=C(NCCC[C@H](NC(=O)[C@@H](N)Cc1ccccc1)C(=O)O)N[N+](=O)[O-] (H-Phe-[Arg(NO2)]-OH)
Ki [2]: 93 µM | Ki [4]: 490 µM

N/C(=N\CCC[C@@H](NC(=O)[C@H](N)Cc1ccccc1)C(=O)O)N[N+](=O)[O-] (H-[dF]-[dArg(NO2)]-OH)
Selectivity [1]: 0.0066 | Ki [2]: 13600 µM | Selectivity [3]: 5.3 | Ki [4]: 90 µM | Selectivity [5]: 800

COC(=O)[C@@H](CCCNC(=N)N[N+](=O)[O-])NC(=O)[C@H](N)Cc1ccccc1 [listing 1 of 2 here]
Ki [2]: 1200 µM | Ki [4]: 8500 µM

COC(=O)[C@@H](CCCNC(=N)N[N+](=O)[O-])NC(=O)[C@H](N)Cc1ccccc1 [listing 2 of 2 here]
Ki [2]: 3600 µM | Ki [4]: 5 µM

COC(=O)[C@@H](Cc1ccccc1)NC(=O)[C@H](N)CCC/N=C(\N)N[N+](=O)[O-]
Selectivity [1]: 0.058 | Selectivity [3]: 2.5 | Selectivity [5]: 43.3

COC(=O)[C@@H](Cc1ccccc1)NC(=O)[C@H](N)CCCNC(=N)N[N+](=O)[O-]
Ki [2]: 6500 µM | Ki [4]: 375 µM

N/C(=N\CCC[C@H](N)C(=O)N[C@@H](Cc1ccccc1)C(=O)O)N[N+](=O)[O-]
Selectivity [1]: 2.5 | Ki [2]: 160 µM | Selectivity [3]: 21.9 | Ki [4]: 395 µM | Selectivity [5]: 8.9

N/C(=N\CCC[C@H](N)C(=O)N[C@@H](Cc1ccccc1)C(=O)OCc1ccccc1)N[N+](=O)[O-]
Selectivity [1]: 6.9 | Ki [2]: 18 µM | Selectivity [3]: 2.3 | Ki [4]: 125 µM | Selectivity [5]: 0.33

COC(=O)[C@H](Cc1ccccc1)NC(=O)[C@@H](N)CCC/N=C(\N)N[N+](=O)[O-]
Ki [2]: 45 µM | Ki [4]: 400 µM
